# Source: ChEMBL document CHEMBL3400094, “Synthesis and SAR study of potent and selective PI3Kδ inhibitors” (Bioorg Med Chem Lett, 2015)
# Columns and labels:
# [1] = molecular target: T1, Phosphatidylinositol 4,5-bisphosphate 3-kinase catalytic subunit delta isoform (Homo sapiens, UniProt O00329); test: Inhibition of PI3Kdelta (unknown origin) by biochemical Alphascreen assay
# T1 sequence (O00329 whole entry): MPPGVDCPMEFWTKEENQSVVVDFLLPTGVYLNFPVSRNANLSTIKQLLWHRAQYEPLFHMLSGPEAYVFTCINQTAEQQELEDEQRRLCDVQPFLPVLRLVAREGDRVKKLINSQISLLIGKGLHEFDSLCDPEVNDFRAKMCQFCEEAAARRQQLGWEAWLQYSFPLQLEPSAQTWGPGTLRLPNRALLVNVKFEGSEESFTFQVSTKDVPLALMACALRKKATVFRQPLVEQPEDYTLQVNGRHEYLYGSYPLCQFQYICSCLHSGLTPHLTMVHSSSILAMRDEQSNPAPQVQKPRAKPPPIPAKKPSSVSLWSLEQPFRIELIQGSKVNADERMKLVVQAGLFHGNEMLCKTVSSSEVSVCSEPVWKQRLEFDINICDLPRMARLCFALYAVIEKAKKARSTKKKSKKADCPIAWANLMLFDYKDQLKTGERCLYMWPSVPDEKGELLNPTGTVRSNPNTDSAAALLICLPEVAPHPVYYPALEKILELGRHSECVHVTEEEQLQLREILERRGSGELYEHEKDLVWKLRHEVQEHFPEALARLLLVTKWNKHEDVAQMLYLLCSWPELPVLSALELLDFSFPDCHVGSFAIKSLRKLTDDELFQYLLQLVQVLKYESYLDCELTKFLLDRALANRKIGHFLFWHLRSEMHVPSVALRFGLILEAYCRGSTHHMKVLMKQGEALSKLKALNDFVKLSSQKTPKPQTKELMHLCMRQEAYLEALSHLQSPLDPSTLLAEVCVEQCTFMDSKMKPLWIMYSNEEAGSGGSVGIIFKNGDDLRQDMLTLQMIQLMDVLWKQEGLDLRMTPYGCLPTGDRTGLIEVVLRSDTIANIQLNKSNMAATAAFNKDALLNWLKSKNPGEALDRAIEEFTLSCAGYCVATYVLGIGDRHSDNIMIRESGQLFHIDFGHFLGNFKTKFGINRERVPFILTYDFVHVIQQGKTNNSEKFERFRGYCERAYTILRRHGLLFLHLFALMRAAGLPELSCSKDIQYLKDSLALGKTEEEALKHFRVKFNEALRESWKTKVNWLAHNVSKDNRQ
# [2] = molecular target: Phosphatidylinositol 4,5-bisphosphate 3-kinase catalytic subunit gamma isoform (Homo sapiens, UniProt P48736); test: Inhibition of PI3Kgamma (unknown origin) by biochemical Alphascreen assay
# [3] = molecular target: Phosphatidylinositol 4,5-bisphosphate 3-kinase catalytic subunit beta isoform (Homo sapiens, UniProt P42338); test: Inhibition of PI3Kbeta (unknown origin) by biochemical Alphascreen assay
# [4] = molecular target: Phosphatidylinositol 4,5-bisphosphate 3-kinase catalytic subunit alpha isoform (Homo sapiens, UniProt P42336); test: Inhibition of PI3Kalpha (unknown origin) by biochemical Alphascreen assay
# [5] = molecular target: T1, Phosphatidylinositol 4,5-bisphosphate 3-kinase catalytic subunit delta isoform; test: Inhibition of PI3Kdelta (unknown origin) assessed as inhibition of AKT phosphorylation by cell-based HTRF assay
# [6] = Clearance in Sprague-Dawley rat at 0.5 mg/kg, iv and 2 to 10 mg/kg, po; type: ADME, organism-based; conditions: in vivo
# Procedure, shortened: (§1)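 Male Sprague-Dawley rats, n=3. Compounds formulated for iv dosing at 0.5 mg/kg or oral dosing at 2-10 mg/kg.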
# [7] = Metabolic stability assessed as glutathione adduct formation of SO2Me after 30 mins; type: ADME; conditions: 0.5 h
# [8] = Oral bioavailability in Sprague-Dawley rat at 2 to 10 mg/kg; type: ADME, organism-based; conditions: in vivo; procedure, shortened: as §1
# Sequence of Phosphatidylinositol 4,5-bisphosphate 3-kinase catalytic subunit gamma isoform (P48736 whole entry, canonical isoform): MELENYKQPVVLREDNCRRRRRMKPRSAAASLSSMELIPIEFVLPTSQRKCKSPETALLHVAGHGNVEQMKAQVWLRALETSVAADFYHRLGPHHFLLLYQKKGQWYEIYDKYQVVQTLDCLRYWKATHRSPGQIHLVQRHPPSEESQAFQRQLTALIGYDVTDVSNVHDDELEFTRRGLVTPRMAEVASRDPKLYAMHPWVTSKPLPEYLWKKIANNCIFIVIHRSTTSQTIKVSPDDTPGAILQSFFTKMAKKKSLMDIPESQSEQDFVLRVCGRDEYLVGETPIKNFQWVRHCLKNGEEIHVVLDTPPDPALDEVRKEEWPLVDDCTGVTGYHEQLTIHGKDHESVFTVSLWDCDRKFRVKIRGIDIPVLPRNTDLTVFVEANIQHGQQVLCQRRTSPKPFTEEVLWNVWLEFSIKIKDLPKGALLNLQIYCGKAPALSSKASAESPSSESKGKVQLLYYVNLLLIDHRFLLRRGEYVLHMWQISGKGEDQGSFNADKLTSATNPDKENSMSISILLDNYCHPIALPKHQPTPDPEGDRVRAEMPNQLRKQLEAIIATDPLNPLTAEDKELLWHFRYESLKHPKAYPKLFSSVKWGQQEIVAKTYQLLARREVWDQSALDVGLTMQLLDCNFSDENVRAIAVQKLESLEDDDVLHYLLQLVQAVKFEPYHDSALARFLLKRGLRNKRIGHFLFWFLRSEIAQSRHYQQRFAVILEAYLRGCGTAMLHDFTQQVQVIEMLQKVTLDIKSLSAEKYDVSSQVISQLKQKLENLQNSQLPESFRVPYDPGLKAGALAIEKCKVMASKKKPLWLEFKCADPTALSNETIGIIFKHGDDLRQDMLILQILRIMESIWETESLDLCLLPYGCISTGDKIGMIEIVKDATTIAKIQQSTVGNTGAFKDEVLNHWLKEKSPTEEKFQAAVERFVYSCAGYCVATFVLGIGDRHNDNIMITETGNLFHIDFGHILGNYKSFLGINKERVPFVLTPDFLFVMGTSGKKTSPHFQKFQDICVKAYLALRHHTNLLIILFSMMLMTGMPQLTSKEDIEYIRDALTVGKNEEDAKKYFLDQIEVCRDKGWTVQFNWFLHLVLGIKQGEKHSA
# Sequence of Phosphatidylinositol 4,5-bisphosphate 3-kinase catalytic subunit beta isoform (P42338 whole entry, canonical isoform): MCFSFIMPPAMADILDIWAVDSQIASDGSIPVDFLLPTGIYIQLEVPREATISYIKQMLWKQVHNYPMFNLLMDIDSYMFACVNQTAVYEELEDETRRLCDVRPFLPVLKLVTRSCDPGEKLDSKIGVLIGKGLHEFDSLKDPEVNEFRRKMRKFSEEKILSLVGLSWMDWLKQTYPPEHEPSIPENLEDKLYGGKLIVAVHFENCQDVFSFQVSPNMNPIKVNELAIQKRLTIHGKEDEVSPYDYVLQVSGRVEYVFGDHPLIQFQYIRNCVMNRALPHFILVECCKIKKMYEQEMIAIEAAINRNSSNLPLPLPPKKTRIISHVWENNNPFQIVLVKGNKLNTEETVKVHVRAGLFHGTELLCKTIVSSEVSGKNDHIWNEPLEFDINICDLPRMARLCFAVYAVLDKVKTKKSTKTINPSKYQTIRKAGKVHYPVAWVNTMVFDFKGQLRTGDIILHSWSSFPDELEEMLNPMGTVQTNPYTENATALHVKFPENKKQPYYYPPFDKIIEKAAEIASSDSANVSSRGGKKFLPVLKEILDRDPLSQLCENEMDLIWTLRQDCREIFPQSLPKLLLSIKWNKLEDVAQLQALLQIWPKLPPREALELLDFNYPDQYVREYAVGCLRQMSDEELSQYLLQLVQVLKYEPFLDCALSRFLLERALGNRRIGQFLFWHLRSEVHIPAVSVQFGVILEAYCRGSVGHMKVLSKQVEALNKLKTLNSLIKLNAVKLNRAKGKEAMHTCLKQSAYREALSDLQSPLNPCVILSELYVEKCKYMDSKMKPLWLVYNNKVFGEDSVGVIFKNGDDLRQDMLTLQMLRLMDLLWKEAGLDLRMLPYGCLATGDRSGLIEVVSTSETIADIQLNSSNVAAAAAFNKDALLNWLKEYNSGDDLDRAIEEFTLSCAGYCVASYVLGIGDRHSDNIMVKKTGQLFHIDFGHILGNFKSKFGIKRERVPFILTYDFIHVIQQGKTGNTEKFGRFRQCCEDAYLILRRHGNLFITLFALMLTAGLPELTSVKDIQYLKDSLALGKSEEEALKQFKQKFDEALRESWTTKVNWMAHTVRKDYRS
# Sequence of Phosphatidylinositol 4,5-bisphosphate 3-kinase catalytic subunit alpha isoform (P42336 whole entry, canonical isoform): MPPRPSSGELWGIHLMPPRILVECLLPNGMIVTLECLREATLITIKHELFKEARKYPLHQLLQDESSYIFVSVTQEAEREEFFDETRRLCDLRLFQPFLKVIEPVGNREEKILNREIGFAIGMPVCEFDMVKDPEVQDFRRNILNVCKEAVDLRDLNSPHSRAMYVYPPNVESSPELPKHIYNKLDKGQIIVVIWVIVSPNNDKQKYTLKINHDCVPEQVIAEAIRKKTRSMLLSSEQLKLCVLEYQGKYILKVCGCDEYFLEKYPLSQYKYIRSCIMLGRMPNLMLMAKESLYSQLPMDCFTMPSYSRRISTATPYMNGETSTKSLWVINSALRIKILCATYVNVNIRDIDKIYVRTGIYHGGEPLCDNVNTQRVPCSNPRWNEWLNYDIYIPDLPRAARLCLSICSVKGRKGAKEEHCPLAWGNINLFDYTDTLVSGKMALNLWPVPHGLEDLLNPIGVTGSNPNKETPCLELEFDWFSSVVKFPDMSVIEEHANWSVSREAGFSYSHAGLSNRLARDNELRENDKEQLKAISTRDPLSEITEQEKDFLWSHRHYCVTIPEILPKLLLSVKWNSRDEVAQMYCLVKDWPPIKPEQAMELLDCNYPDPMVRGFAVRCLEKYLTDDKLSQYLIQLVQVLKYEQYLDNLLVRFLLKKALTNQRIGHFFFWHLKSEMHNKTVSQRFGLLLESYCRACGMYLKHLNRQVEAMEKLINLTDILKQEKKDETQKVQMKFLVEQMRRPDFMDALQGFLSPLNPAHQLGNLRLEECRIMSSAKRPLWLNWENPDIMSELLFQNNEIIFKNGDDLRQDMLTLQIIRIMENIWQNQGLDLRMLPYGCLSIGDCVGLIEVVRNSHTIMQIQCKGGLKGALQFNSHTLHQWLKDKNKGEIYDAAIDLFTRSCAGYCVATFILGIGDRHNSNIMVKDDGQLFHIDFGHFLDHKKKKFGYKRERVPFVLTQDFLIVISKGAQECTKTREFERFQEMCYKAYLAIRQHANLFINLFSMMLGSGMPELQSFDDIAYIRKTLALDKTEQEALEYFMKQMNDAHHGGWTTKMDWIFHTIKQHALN
IC50 [1] [nM],IC50 [2] [nM],IC50 [3] [nM],IC50 [4] [nM],IC50 [5] [nM],clearance [6] [mL/min/kg],Stability [7],bioavailability [8] [%],SMILES
1.2,200,80,830,1.2,,,,C[C@H](Nc1ncnc(N)c1C#N)c1nc2ccc(F)cc2c(N2CCOCC2)c1-c1ccccn1
8.3,1420,240,4400,12,,,,CC(Nc1ncnc(N)c1C#N)c1nc2ccc(F)cc2c(C#N)c1-c1ccccn1 (racemic)
0.7,220,510,920,0.1,167,Unstable,,C[C@H](Nc1ncnc(N)c1C#N)c1nc2ccc(F)cc2c(S(C)(=O)=O)c1-c1ccccc1
8.8,1100,> 20000,> 20000,,,,,CC(Nc1ncnc(N)c1C#N)c1nc2ccc(F)cc2cc1-c1ccccn1 (racemic)
,,,,,0.95,,51,C[C@H](Nc1ncnc(N)c1C#N)c1nc2ccc(F)cc2c(-c2ccccn2)c1-c1ccccn1
4,250,230,1370,11,,,,CC(Nc1ncnc(N)c1C#N)c1nc2ccc(F)cc2c(Cl)c1-c1ccccn1 (racemic)
0.4,120,460,1200,3.1,,,,CC(Nc1ncnc(N)c1C#N)c1nc2ccc(F)cc2c(NCCO)c1-c1ccccc1 (racemic)
16,4950,4030,,3.1,,,,COCc1c(-c2ccccn2)c([C@H](C)Nc2ncnc(N)c2C#N)nc2ccc(F)cc12
1.7,1600,5000,1600,,,,,C[C@H](Nc1ncnc(N)c1C#N)c1nc2ccc(F)cc2c(NCCN(C)C)c1-c1ccccc1
0.6,13,420,1080,2.4,,,,COCCNc1c(-c2ccccc2)c([C@H](C)Nc2ncnc(N)c2C#N)nc2ccc(F)cc12

# The remaining lines, values behind:
SMILES,IC50 [1] [nM],IC50 [2] [nM],IC50 [3] [nM],IC50 [4] [nM],IC50 [5] [nM],clearance [6] [mL/min/kg],Stability [7],bioavailability [8] [%]
Cc1cccnc1-c1c(-c2ccccn2)c([C@H](C)Nc2ncnc(N)c2C#N)nc2ccc(F)cc12,15,> 20000,> 20000,> 20000,,3.5,,
COc1c(-c2ccccc2)c([C@H](C)Nc2ncnc(N)c2C#N)nc2ccc(F)cc12,1.2,11,8.2,420,0.8,,,
C[C@H](Nc1ncnc(N)c1C#N)c1nc2ccc(F)cc2c(N2CC(O)C2)c1-c1ccccn1,18,510,280,1210,1.4,,,
CC(Nc1ncnc(N)c1C#N)c1nc2ccc(F)cc2c(N(C)C)c1-c1ccccn1 (racemic),1.4,290,710,1150,3.6,,,
C[C@H](Nc1ncnc(N)c1C#N)c1nc2ccc(F)cc2c([S+]([O-])CCO)c1-c1ccccc1 (some centres not stated),2.5,380,160,620,,,,
CC(Nc1ncnc(N)c1C#N)c1nc2ccc(F)cc2c(O)c1-c1ccccc1 (racemic),16,210,> 20000,> 20000,2.8,11.7,,15
C[C@H](Nc1ncnc(N)c1C#N)c1nc2ccc(F)cc2c(NCCS(C)(=O)=O)c1-c1ccccc1,0.2,19,500,900,0.5,,,
